Data set [1] is described as follows: Antioxidant activity assessed as inhibition of ABTS radical cation generation at 1 mg/ml by colorimetric method relative to control. The data set is classed as physicochemical. In short, it runs like this: (§1)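 ABTS radical cation solution read at 734 nm. Test samples were added as a 1 mg/ml solution in MeOH/buffer (1:1 v/v); ascorbic acid (2 mM solution) and curcumin (1 mg/ml) were the standards. % inhibition = (Acontrol − Atest)/Acontrol × 100. Blank was solvent without ABTS.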

Data set [2] is described as follows: Cytotoxicity against mouse EAC cells assessed as dead cells at 25 uM after 24 hrs by trypan blue dye exclusion method relative to control. It is filed as functional, Ehrlich. In short, it runs like this: (§2)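 EAC cells came from ascitic fluid of female Swiss albino mice 7-8 days after inoculation and were washed in HEPES-buffered Hanks' salt solution. They were preincubated 24 h in RPMI 1640 with 10% fetal calf serum at 2 × 10⁵ cells/ml, 37 °C, 5% CO₂. Cells were then exposed to drug for 24 h, PBS-washed and counted by trypan blue exclusion. Survival = viable T/C × 100; triplicate mean.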

A short description of data set [3]: Cytotoxicity against mouse EAC cells assessed as dead cells at 50 uM after 24 hrs by trypan blue dye exclusion method relative to control. The data set is classed as functional, Ehrlich. In short, it runs like this:
as §2

A short description of data set [4]: Cytotoxicity against mouse EAC cells assessed as dead cells at 100 uM after 24 hrs by trypan blue dye exclusion method relative to control. It is filed as functional, Ehrlich. In outline: as §2
Data set [5] can be described thus: Antitumor activity against mouse EAC cells allografted in Swiss albino mouse assessed as tumor growth inhibition at 75 mg/kg, po administered for 21 days measured 21 day post dose relative to control. It is filed as functional. As to conditions: Ehrlich, 504 h, read-out: TGI. In short, it runs like this: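 EAC was kept by i.p. passage in female Swiss albino mice. Washed ascitic cells (5 × 10⁵ viable per 0.1 ml saline) were injected s.c. At 50–100 mm³, mice were split into groups of 10 and given compound 75 mg/kg orally in CMC for 21 consecutive days; controls got saline 5 ml/kg. Tumor size was read at day 0 and day 21. Inhibition was derived from ΔT/ΔC × 100.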

A short description of data set [6]: Antioxidant activity assessed as inhibition of ABTS radical cation generation at 2 mM by colorimetric method relative to control. The data set is classed as physicochemical. The conditions noted are these: 2000 µM. In outline: as §1

Turning to `COc1ccc(/C=C/C2=NN(C(N)=S)C(c3ccc(OC)cc3)C2)cc1` (stereo not given), the “inhibition (INH)” value in data set [1] is listed as 84.52%. The Activity was found to be 28.7% in data set [2], 57.5% in data set [3] and 98% in data set [4]. Further, the inhibition in vivo at 75 mg/kg in data set [5] was determined as 76%.

Consider `COc1ccc(/C=C/C2=NN(c3nc(-c4ccccc4)cs3)C(c3ccc(OC)cc3)C2)cc1` (stereo not given), for which, in data set [1], the “inhibition (INH)” value is 76%. Further, the Activity in data set [2] is given as 30.4%; in data set [3] it was 61.6%; in data set [4] it was 98.3%. Further, in data set [5], the inhibition in vivo at 75 mg/kg stood at 65%.

For `CCN1C/C(=C\c2ccc(OC)cc2)C2=NN(C(N)=S)C(c3ccc(OC)cc3)C2C1` (stereo not given), the “inhibition (INH)” value in data set [1] is 88.17%. Further, the Activity in data set [2] is 31.7%; in data set [3], 66.5%; in data set [4], 99%. For the same compound, the inhibition in vivo at 75 mg/kg in data set [5] is 77%.

For `COc1ccc(/C=C2\CCC3C2=NN(c2nc(-c4ccc(Cl)cc4)cs2)C3c2ccc(OC)cc2)cc1` (stereo not given), the “inhibition (INH)” value in data set [1] is 27.47%. Further, the values for the Activity in data set [2], in data set [3] and in data set [4] were 25%, 47.1% and 93.5%, respectively.

On to `COc1ccc(/C=C2\CN(C)CC3C2=NN(c2nc(-c4ccc(Cl)cc4)cs2)C3c2ccc(OC)cc2)cc1` (stereo not given), for which the “inhibition (INH)” value in data set [1] came to 69.56%. Also, the Activity is recorded as 29.2% in data set [2], 58% in data set [3] and 97.9% in data set [4]. Moreover, in data set [5], the inhibition in vivo at 75 mg/kg amounted to 70%.

On to `CCN1C/C(=C\c2ccc(OC)cc2)C2=NN(c3nc(-c4ccccc4)cs3)C(c3ccc(OC)cc3)C2C1` (stereo not given), for which the “inhibition (INH)” value in data set [1] is on record as 60.52%. Further, the values for the Activity in data set [2], in data set [3] and in data set [4] were 27.8%, 50.2% and 95.4%, respectively.

For the compound `CCN1C/C(=C\c2ccc(OC)cc2)C2=NN(c3nc(-c4ccc(Cl)cc4)cs3)C(c3ccc(OC)cc3)C2C1` (stereo not given), the “inhibition (INH)” value in data set [1] was 82.6%. Besides, the Activity in data set [2] came out at 98.3%; in data set [3], 100%; in data set [4], 100%. Also, in data set [5], the inhibition in vivo at 75 mg/kg is 82%.

On to `COc1ccc(/C=C2\CCCC3C2=NN(C2=NC(=O)/C(=C/c4ccc(Cl)cc4)S2)C3c2ccc(OC)cc2)cc1` (stereo not given), for which the “inhibition (INH)” value in data set [1] is given as 25.73%. Moreover, the Activity in data set [2] was 23.8%; in data set [3] it was 46%; in data set [4] it was 84%.

Consider `COc1ccc(/C=C2\CCCC3C2=NN(C2=NC(=O)/C(=C/c4ccc(Br)cc4)S2)C3c2ccc(OC)cc2)cc1` (stereo not given), for which, in data set [1], the “inhibition (INH)” value worked out at 5.21%. The Activity in data set [2] is 22%; in data set [3], 43.8%; in data set [4] it was 81.6%.

As for `COc1ccc(/C=C2\CCCC3C2=NN(C2=NC(=O)/C(=C/c4ccc(OC)c(OC)c4)S2)C3c2ccc(OC)cc2)cc1` (stereo not given), the “inhibition (INH)” value in data set [1] is 19.13%. For the same compound, the figures for the Activity in data set [2], in data set [3] and in data set [4] were 20.4%, 40% and 75.8%, respectively.

For the compound `N#Cc1c(N)nc2c(c1-c1ccc(O)cc1)CCC/C2=C\c1ccc(O)cc1`, the “inhibition (INH)” value in data set [1] is 8.69%. Further, the Activity was determined as 21.7% in data set [2], 43.4% in data set [3] and 81% in data set [4].

Consider `COc1cc(/C=C2\CCCc3c2nc(N)c(C#N)c3-c2ccc(O)c(OC)c2)ccc1O`, for which, in data set [1], the “inhibition (INH)” value came out at 46.6%. The Activity in data set [2] worked out at 60.2%; in data set [3], 84%; in data set [4], 99.7%. The inhibition in vivo at 75 mg/kg in data set [5] stood at 80%.

For the compound `COc1ccc(/C=C2\CCCc3c2nc(N)c(C#N)c3-c2ccc(OC)c(OC)c2)cc1OC`, in data set [1], the “inhibition (INH)” value is reported as 9.73%. In addition, the Activity was found to be 24.9% in data set [2], 45.1% in data set [3] and 84.2% in data set [4].

Consider `O=C1O[C@H]([C@@H](O)CO)C(O)=C1O` [ASCORBIC ACID], for which the “inhibition (INH)” value in data set [6] is 88.34%.

In the case of `COc1cc(/C=C/C(=O)CC(=O)/C=C/c2ccc(O)c(OC)c2)ccc1O` [CURCUMIN], the “inhibition (INH)” value in data set [1] came to 86.6%.
